The subject of this assay is Vero. As to the kind of experiment: Anti-Herpes simplex virus type-1 activity in vero cells using plaque inhibition assay. In kind it is functional, cell-based, Chlorocebus sabaeus. In outline:
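Plaque-reduction assay with HSV-1 McIntyre strain (titrated suspension) on confluent Vero monolayers. Cells infected with 100 PFU in MEM and adsorbed 2 h at 37 °C. Inoculum then replaced with MEM containing 0.2% γ-globulin plus serial concentrations of compound. Untreated infected wells served as CPE controls; CPE completed 1–2 days post-infection. Result given as IC50.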

SMILES strings stand for the structures.

For the compound `O=C(O)C1=C(C(=O)Oc2ccc(F)c(F)c2F)CCC1`, where the note is “Chlorocebus sabaeus, Vero”, the IC50 (commonly the concentration at which inhibition is half-maximal) was 1800 nM.

In turn, `Cc1noc(C)c1[N+](=O)[O-]` had an IC50 (Chlorocebus sabaeus, Vero) of 900 nM.

With `O=C(O)C1=C(C(=O)Nc2ccc(F)c(F)c2F)CCC1`, for the setting “Chlorocebus sabaeus, Vero”, the IC50 was determined as 900 nM.

Take `O=C(O)C1=C(C(=O)Nc2c(F)cccc2F)CCC1`: half-maximal inhibition (Chlorocebus sabaeus, Vero) (IC50) was put at 900 nM.

Consider `O=C1NC(=O)C([N+](=O)[O-])C(=O)N1`, for which, where the note is “Chlorocebus sabaeus, Vero”, the IC50 was 1700 nM.

`O=C(O)C1=C(C(=O)Oc2ccc(F)cc2F)CCC1` displayed an IC50 (Chlorocebus sabaeus, Vero) of 1400 nM. This IC50 and that of the compound before are within 1.5-fold of each other.

The compound `O=C(O)C1=C(C(=O)Nc2cccc(F)c2F)CCC1` showed an IC50 (Chlorocebus sabaeus, Vero) of 900 nM. Compared with the last compound, the IC50 is about 1.6-fold lower.

Consider `Cc1cc(=O)oc2cc(OCC(=O)O)ccc12`, for which the IC50 (Chlorocebus sabaeus, Vero) stood at 70 nM.

On to `O=C(O)c1n[nH]nc1C(=O)O`, for which the IC50 (Chlorocebus sabaeus, Vero) worked out at 5000 nM. This IC50 lies about 71-fold higher than the previous one.

For the setting “Chlorocebus sabaeus, Vero”, `O=C(CN1CCNCC1)N1CCCC1` yielded an IC50 of 600 nM.

`Cc1cn([C@@H]2O[C@H](CO)[C@@H](O)[C@H]2O)c(=O)nc1N` gave an IC50 (Chlorocebus sabaeus, Vero) of 60 nM.

As for `Nc1nc(N)c2nc(CO)cnc2n1`, the IC50 (Chlorocebus sabaeus, Vero) was determined as 160 nM.

On to `O=C(O)CCCCC(=O)O` [ADIPIC ACID], for which the half-maximal inhibitory concentration (IC50) (Chlorocebus sabaeus, Vero) was determined as 400 nM.

`Nc1ncnc2c1ncn2[C@@H]1O[C@H](CO)C[C@H]1O` [CORDYCEPIN] showed an IC50 (Chlorocebus sabaeus, Vero) of 500 nM.

Where the note is “Chlorocebus sabaeus, Vero”, `O=c1ccn([C@H]2C[C@H](O)[C@@H](CO)O2)c(=O)[nH]1` [DEOXYURIDINE] returned an IC50 of 2200 nM.

With `Cc1cn([C@H]2C[C@H](O)[C@@H](CO)O2)c(=O)[nH]c1=O` [DOXRIBTIMINE], the IC50 by setting is: (Chlorocebus sabaeus, Vero) 400 nM; (vero) 300 nM.

Consider `O=c1[nH]cnc2c1ncn2[C@@H]1O[C@H](CO)[C@@H](O)[C@H]1O` [INOSINE], for which, where the note is “Chlorocebus sabaeus, Vero”, it took 230 nM to reach half-maximal inhibition (IC50).

Compound `OC[C@H]1O[C@@H](n2cnc3cncnc32)[C@H](O)[C@@H]1O` [NEBULARINE] registered an IC50 (Chlorocebus sabaeus, Vero) of 600 nM.

Compound `O=C1CN(/N=C/c2ccc([N+](=O)[O-])o2)C(=O)N1` [NITROFURANTOIN] gave an IC50 (Chlorocebus sabaeus, Vero) of 900 nM. This IC50 lies about 1.5-fold higher than the previous one.

For the setting “Chlorocebus sabaeus, Vero”, `O=C(O)CCC(=O)O` [SUCCINIC ACID] displayed an IC50 of 1300 nM.

These data come from ChEMBL document CHEMBL1132358, “Virtual combinatorial syntheses and computational screening of new potential anti-herpes compounds” (J Med Chem, 1999).
